Assay results from ChEMBL document CHEMBL3259688, “Synthesis and structure-activity relationship studies of conformationally flexible tetrahydroisoquinolinyl triazole carboxamide and triazole substituted benzamide analogues as σ2 receptor ligands” (J Med Chem, 2014).

Experiments:
[1] = target: Sigma non-opioid intracellular receptor 1 (Cavia porcellus, UniProt Q60492); assay: Displacement of (+)-[3H]pentazocine from sigma-1 receptor in guinea pig brain membrane homogenate after 90 mins by liquid scintillation counting analysis; format: cell membranes
Method in brief: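 Nonspecific binding with cold haloperidol. Compounds from DMSO or ethanol, diluted in 50 mM Tris-HCl, 150 mM NaCl, 100 mM EDTA, pH 7.4. Stopped with ice-cold 10 mM Tris-HCl/150 mM NaCl pH 7.4, filtered on fiberglass, washed, scintillation counted.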

[2] = Displacement of [3H]DTG from sigma-2 receptor in rat liver membrane homogenate after 2 hrs by liquid scintillation counting analysis in presence of pentazocine; format: cell membranes
[3] = Selectivity ratio of Ki for sigma-1 receptor in guinea pig brain membrane homogenate to Ki for sigma-2 receptor in rat liver membrane homogenate; format: cell membranes
[4] = Lipophilicity, log P of the compound; format: physicochemical; conditions: octanol/water
[5] = target: Sigma non-opioid intracellular receptor 1 (Mus musculus, UniProt O55242); assay: Displacement of 5-bromo-N-(4-(3,4-dihydro-6,7-dimethoxyisoquinolin-2(1H)-yl)butyl)-2,3-dimethoxybenzamide from sigma-1 receptor in mouse EMT6 cell membranes after 60 mins by Scatchard plot analysis
[6] = Displacement of 5-bromo-N-(4-(3,4-dihydro-6,7-dimethoxyisoquinolin-2(1H)-yl)butyl)-2,3-dimethoxybenzamide from sigma-2 receptor in mouse EMT6 cell membranes after 60 mins by Scatchard plot analysis
[7] = Antagonist activity at sigma-2 receptor in mouse EMT6 cells assessed as inhibition of cell proliferation after 24 hrs by MTS assay; format: cell-based; conditions: EMT6, 24 h
Method in brief: (§1)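 EMT-6 mouse breast cancer cells grown in DMEM with 10% FBS and penicillin/streptomycin at 37 °C, 5% CO2. Seeded at 5 × 10^3 cells/well 24 h before dosing; serial dilutions from DMSO stocks, final DMSO ≤1.0%. Exposure 24 or 48 h, then MTS reagent 1–2 h at 37 °C, absorbance 490 nm vs untreated cells. EC50 from dose–response curves; triplicate wells, mean ± SEM of three independent experiments.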

[8] = Antagonist activity at sigma-2 receptor in mouse EMT6 cells assessed as inhibition of cell proliferation after 48 hrs by MTS assay; format: cell-based; conditions: EMT6, 48 h; method in brief: as §1
[9] = target: Sigma non-opioid intracellular receptor 1 (Homo sapiens, UniProt Q99720); assay: Binding affinity to sigma-1 receptor (unknown origin)
[10] = Binding affinity to sigma-2 receptor (unknown origin); set-up: species or system Homo sapiens
Homo sapiens = species: Homo sapiens; assay: Selectivity ratio of Ki for sigma-1 receptor (unknown origin) to Ki for sigma-2 receptor (unknown origin)
EMT6 = assay: Selectivity ratio of Ki for sigma-1 receptor in mouse EMT6 cell membranes to Ki for sigma-2 receptor in mouse EMT6 cell membranes; format: cell-based
[11] = Displacement of [3H]DTG from sigma-2 receptor in human MCF7 cell membranes after 120 mins

Chain of Sigma non-opioid intracellular receptor 1 (Mus musculus, UniProt O55242) (O55242 whole entry): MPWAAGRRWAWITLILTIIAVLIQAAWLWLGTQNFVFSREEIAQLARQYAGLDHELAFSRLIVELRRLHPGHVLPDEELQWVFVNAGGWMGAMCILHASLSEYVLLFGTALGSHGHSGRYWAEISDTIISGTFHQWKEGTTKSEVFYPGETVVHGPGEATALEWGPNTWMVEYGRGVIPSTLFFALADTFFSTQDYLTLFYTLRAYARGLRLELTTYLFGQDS
Chain of Sigma non-opioid intracellular receptor 1 (Cavia porcellus, UniProt Q60492) (Q60492 whole entry): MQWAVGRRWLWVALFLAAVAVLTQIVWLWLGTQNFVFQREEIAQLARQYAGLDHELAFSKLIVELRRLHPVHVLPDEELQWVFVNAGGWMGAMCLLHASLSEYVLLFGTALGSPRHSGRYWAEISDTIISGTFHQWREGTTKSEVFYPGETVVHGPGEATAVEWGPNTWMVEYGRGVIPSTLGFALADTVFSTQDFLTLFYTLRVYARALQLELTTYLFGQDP
Chain of Sigma non-opioid intracellular receptor 1 (Homo sapiens, UniProt Q99720) (Q99720 whole entry): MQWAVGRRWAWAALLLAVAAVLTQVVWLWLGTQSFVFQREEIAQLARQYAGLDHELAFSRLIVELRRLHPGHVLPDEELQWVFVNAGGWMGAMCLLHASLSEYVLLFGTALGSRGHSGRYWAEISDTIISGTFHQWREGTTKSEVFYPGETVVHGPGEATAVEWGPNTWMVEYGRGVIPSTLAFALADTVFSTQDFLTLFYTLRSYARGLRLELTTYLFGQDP

| SMILES | Ki [1] [nM] | Ki [2] [nM] | Ratio Ki [3] | other results |
| --- | --- | --- | --- | --- |
| C#CCOc1ccc(C#N)cc1C(=O)NCCCCN1CCc2cc(OC)c(OC)cc2C1 | 3680 | 12.2 | 301 | – |
| COc1cc2c(cc1OC)CN(CCCCNC(=O)c1cc(-n3cc(CN(C)C)nn3)ccc1OC)CC2 | 22400 | 56.8 | 395 | – |
| COc1ccc(Cn2cc(C(=O)NCCN3CCc4cc(OC)c(OC)cc4C3)nn2)cc1 | 84500 | 93.2 | 906 | – |
| COc1cc2c(cc1OC)CN(CCCCNC(=O)c1cn(-c3cccc(OCCF)c3)nn1)CC2 | 17900 | 25.1 | 715 | – |
| COc1cc2c(cc1OC)CN(CCCCNC(=O)c1cc(I)ccc1OCCF)CC2 | – | – | – | logP [4]: 4.61; Ki [5]: 1300 nM; Ki [6]: 1.06 nM |
| COc1ccccc1Cn1cc(C(=O)NCCCCN2CCc3cc(OC)c(OC)cc3C2)nn1 | 20600 | 9.7 | 2120 | – |
| COc1ccc(-n2cc(C(=O)NCCN3CCc4cc(OC)c(OC)cc4C3)nn2)cc1 | > 100000 | 410 | > 243 | – |
| COc1cc2c(cc1OC)CN(CCCCNC(=O)c1cn(-c3ccccc3OCCF)nn1)CC2 | 17100 | 24 | 713 | – |
| COc1ccc(-n2cc(C(=O)NCCCCN3CCc4cc(OC)c(OC)cc4C3)nn2)cc1 | 39200 | 5.5 | 7120 | EC50 [7]: > 200000 nM; EC50 [8]: > 200000 nM |
| COc1cccc(Cn2cc(-c3ccc(C(=O)NCCCCN4CCc5cc(OC)c(OC)cc5C4)cc3)nn2)c1 | 11500 | 66.2 | 174 | – |
| COc1ccc(Cn2cc(-c3ccc(C(=O)NCCCCN4CCc5cc(OC)c(OC)cc5C4)cc3)nn2)cc1 | 12600 | 31.4 | 406 | – |
| COc1cc2c(cc1OC)CN(CCCCNC(=O)c1ccc(-c3cn(CCOCCF)nn3)cc1)CC2 | 14700 | 137 | 107 | – |
| CN1CC[C@]2(c3cccc(O)c3)CC/C(=C/c3ccc(Cl)c(Cl)c3)[C@@H]1C2 | – | – | – | Ki [9]: 7460 nM; Ki [10]: 13.4 nM; Ratio Ki (Homo sapiens): 557; logP [4]: 4.34 |
| COc1cc2c(cc1OC)CN(CCCCNC(=O)c1cc(-n3cc(-c4cncn4C)nn3)ccc1OC)CC2 | 6360 | 20.7 | 307 | – |
| COc1cccc(Cn2cc(C(=O)NCCCCN3CCc4cc(OC)c(OC)cc4C3)nn2)c1 | 12700 | 10.7 | 1180 | – |
| COc1cc2c(cc1OC)CN(CCCCNC(=O)c1ccc(-c3cn(CCOCCOCCF)nn3)cc1)CC2 | 16000 | 212 | 75 | – |
| COc1cc2c(cc1OC)CN(CCCCNC(=O)c1cn(Cc3ccccc3)nn1)CC2 | 4480 | 12.4 | 361 | – |
| COc1cccc(Cn2cc(-c3cccc(C(=O)NCCCCN4CCc5cc(OC)c(OC)cc5C4)c3)nn2)c1 | 1750 | 66 | 26 | – |
| COc1cc2c(cc1OC)CN(CCCCNC(=O)c1cc(-n3cc(CN(C)C)nn3)ccc1OCCF)CC2 | 21900 | 94 | 232 | – |
| COc1cc2c(cc1OC)CN(CCCCNC(=O)c1cc(-n3cc(COCCOCCF)nn3)ccc1OC)CC2 | 11500 | 66 | 174 | – |
| COc1cc2c(cc1OC)CN(CCNC(=O)c1cn(-c3ccccc3OC)nn1)CC2 | 15500 | 150 | 103 | – |

| SMILES | Ki [1] [nM] | Ki [2] [nM] | Ratio Ki [3] | other results |
| --- | --- | --- | --- | --- |
| Fc1ccc(-n2cc(CCCCN3CCC4(CC3)OCc3ccccc34)c3ccccc32)cc1 [SIRAMESINE] | – | – | – | Ki [10]: 0.12 nM; logP [4]: 6.07; EC50 [7]: 14900 nM; EC50 [8]: 5300 nM |
| COc1cccc(Cn2cc(C(=O)NCCN3CCc4cc(OC)c(OC)cc4C3)nn2)c1 | 80100 | 214 | 373 | – |
| COc1cc2c(cc1OC)CN(CCCCNC(=O)c1cn(Cc3ccc(O)cc3)nn1)CC2 | 63500 | 11.6 | 5480 | – |
| COc1cc2c(cc1OC)CN(CCCCNC(=O)c1cn(-c3ccccc3OC)nn1)CC2 | 13100 | 1.5 | 8740 | – |
| COc1cc2c(cc1OC)CN(CCCCNC(=O)c1cn(Cc3cccc(OCCF)c3)nn1)CC2 | 46300 | 62.1 | 744 | – |
| COc1cc2c(cc1OC)CN(CCCCNC(=O)c1cn(Cc3cccc(O)c3)nn1)CC2 | 8080 | 22.5 | 359 | – |
| COc1cccc(-n2cc(C(=O)NCCN3CCc4cc(OC)c(OC)cc4C3)nn2)c1 | 76700 | 180 | 426 | – |
| COc1cc2c(cc1OC)CN(CCCCNC(=O)c1cc(C#N)ccc1OCc1cn(CCF)nn1)CC2 | 14100 | 31.9 | 442 | – |
| COc1cc2c(cc1OC)CN(CCCCNC(=O)c1cc(C)ccc1OC)CC2 | – | – | – | logP [4]: 3.55; Ki [5]: 3080 nM |
| CN1CC[C@]2(c3cccc(O)c3)CC/C(=C/c3ccccc3)[C@@H]1C2 | – | – | – | Ki [9]: 3060 nM; Ki [10]: 16.5 nM; Ratio Ki (Homo sapiens): 185; logP [4]: 3.22 |
| COc1cc2c(cc1OC)CN(CCCCNC(=O)c1cn(-c3ccc(OCCF)cc3)nn1)CC2 | 46300 | 21.9 | 2120 | – |
| COc1ccccc1Cn1cc(-c2ccc(C(=O)NCCCCN3CCc4cc(OC)c(OC)cc4C3)cc2)nn1 | 8580 | 55 | 156 | – |
| COc1cc2c(cc1OC)CN(CCCCNC(=O)c1cc(C)ccc1OCCF)CC2 | – | – | – | logP [4]: 3.74; Ki [5]: 330 nM; Ki [6]: 6.59 nM; Ratio Ki (EMT6): 48 |
| COc1cc2c(cc1OC)CN(CCCCNC(=O)c1c[nH]nn1)CC2 | 11000 | 1020 | 10.7 | – |
| COc1cc2c(cc1OC)CN(CCCCNC(=O)c1ccc(-c3cn(CCF)nn3)cc1)CC2 | 71900 | 139 | 517 | – |
| COc1ccc(Cn2cc(C(=O)NCCCCN3CCc4cc(OC)c(OC)cc4C3)nn2)cc1 | 3350 | 5 | 669 | – |
| COc1cccc(-n2cc(C(=O)NCCCCN3CCc4cc(OC)c(OC)cc4C3)nn2)c1 | 20200 | 3 | 6730 | – |
| COc1cccc2c1CCCC2CCCN1CCN(C2CCCCC2)CC1 (configuration not stated) | – | – | – | logP [4]: 5; Ki [11]: 0.28 nM |
| COc1ccccc1Cn1cc(C(=O)NCCN2CCc3cc(OC)c(OC)cc3C2)nn1 | 18600 | 156 | 118 | – |
| COc1cc2c(cc1OC)CN(CCCCNC(=O)c1cn(Cc3ccc(OCCF)cc3)nn1)CC2 | 21500 | 48.2 | 447 | – |
